Measurements reported in ChEMBL document CHEMBL1143268 (Bioorg Med Chem Lett, 2009).
In brackets after ≈: the same amount, converted by molar mass.

Tests used:
Vaccinia virus [1] = assay: Antiviral activity against Vaccinia virus infected in human foreskin fibroblasts by plaque assay; assay type: functional, organism-based; details: Orthopoxvirus vaccinia
Cowpox virus [2] = assay: Antiviral activity against Cowpox virus infected in human foreskin fibroblasts by plaque assay; assay type: functional, organism-based
Liver = assay: (§1) Metabolic stability in rat liver homogenate; assay type: ADME, tissue-based; details: tissue homogenate
[3] = Solubility in water; assay type: physicochemical
Intestine = assay: (§2) Metabolic stability in rat intestinal homogenate; assay type: ADME, tissue-based; details: tissue homogenate
[4] = as §1; assay type: ADME, tissue-based; details: liver homogenate
Caco-2 = assay: Permeability from apical to basolateral side in human Caco-2 cells after 21 days relative to vidarabine; assay type: ADME, cell-based; details: caco-2, 504 h
Procedure, shortened: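 Caco-2 monolayers were used 21 days post-seeding, with integrity checked by transepithelial resistance. Basolateral aliquots were taken at set intervals and replaced with HEPES buffer pH 7.4.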

[5] = Permeability from apical to basolateral side in human Caco-2 cells after 21 days; assay type: ADME, cell-based; details: read-out: permeability
Procedure, shortened: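 Caco-2 monolayers were used 21 days post-seeding. Basolateral aliquots were taken at set intervals and replaced with HEPES buffer pH 7.4. Monolayer integrity was checked by transepithelial resistance.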

Plasma = assay type: ADME, cell-free; details: rat
HFF = assay: (§3) Cytotoxicity against HFF; assay type: cell-based; details: human, hff
Procedure, shortened: (§4)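 Cytotoxicity scored visually in uninfected human foreskin fibroblasts, reported as the 50% inhibitory concentration.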

HeLa [6] = assay: Cellular uptake in human HeLa cells after 45 mins; assay type: ADME, cell-based; details: 0.75 h
Procedure, shortened: (§5)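 Direct uptake measured over 45 min and expressed as nmol/mg, in HeLa cells stably expressing hPEPT1 and in parental HeLa controls. Valacyclovir served as the positive control for hPEPT1 carrier-mediated uptake. Values are means ± SD of three experiments.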

HeLa [7] = assay: Cellular uptake in human HeLa cells expressing human PEPT1 transporter after 45 mins; assay type: ADME, cell-based; details: 0.75 h; procedure, shortened: as §5
[8] = Oral bioavailability in human; assay type: ADME, organism-based; details: in vivo
[9] = Cytotoxicity against HFF in presence of deoxy-coformycin; assay type: cell-based; details: human, HFF cells
Procedure, shortened: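 Cytotoxicity was scored visually in uninfected HFF cells, with 1 μM deoxycoformycin present, and reported as the 50% inhibitory concentration.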

Vaccinia virus [10] = assay: Antiviral activity against Vaccinia virus infected in HFF by plaque assay in presence of deoxy-coformycin; assay type: functional, organism-based; details: Orthopoxvirus vaccinia
[11] = as §2; assay type: ADME, tissue-based, Intestine; details: intestinal homogenate
[12] = as §3; assay type: cell-based; details: human, HFF cells; procedure, shortened: as §4
Cowpox virus [13] = assay: Antiviral activity against Cowpox virus infected in HFF by plaque assay in presence of deoxy-coformycin; assay type: functional, organism-based

SMILES | EC50 (Vaccinia virus [1]) | EC50 (Cowpox virus [2]) | t1/2 (Liver) | solubility [3] | t1/2 (Intestine) | t1/2 (Plasma) | CC50 (HFF) | also measured
CC(C)C[C@@H](N)C(=O)OC[C@H]1O[C@@H](n2cnc3c(N)ncnc32)[C@@H](O)[C@@H]1O | 3 µM | 2.5 µM | 3.6 min | > 10000 µg/mL | 2.4 min |  |  | 
Nc1ncnc2c1ncn2[C@@H]1O[C@H](COC(=O)[C@@H](N)Cc2ccccc2)[C@@H](O)[C@@H]1O | 1.8 µM | 3.5 µM |  | > 10000 µg/mL | 16.2 min |  |  | half-life [4]: 1.02 min; fold change (FC) (Caco-2): 8.05; Papp A→B [5]: 0.668 ×10⁻⁶ cm/s
CC[C@H](C)[C@@H](N)C(=O)OC[C@H]1O[C@@H](n2cnc3c(N)ncnc32)[C@@H](O)[C@@H]1O | 2.9 µM | 3.5 µM | 18.6 min | > 10000 µg/mL | 474 min | 96.6 min |  | 
CC(C)[C@@H](N)C(=O)OC[C@H]1O[C@@H](n2cnc3c(N)ncnc32)[C@@H](O)[C@@H]1O | 4.1 µM | 8 µM | 27.6 min | > 10000 µg/mL | Stable | 615.6 min | > 100 µM | fold change (FC) (Caco-2): 7.2; Papp A→B [5]: 0.601 ×10⁻⁶ cm/s
Nc1ncnc2c1ncn2[C@@H]1O[C@H](COC(=O)[C@H](N)Cc2ccccc2)[C@@H](O)[C@@H]1O | 2.3 µM | 4 µM | 6 min | > 10000 µg/mL | 35.4 min |  | > 100 µM | 
CC(C)C[C@H](N)C(=O)OC[C@H]1O[C@@H](n2cnc3c(N)ncnc32)[C@@H](O)[C@@H]1O | 3.3 µM | 3 µM | 3 min | > 10000 µg/mL | 1.8 min |  | > 100 µM | 
Nc1ncnc2c1ncn2[C@@H]1O[C@H](COC(=O)[C@H](N)CC(=O)O)[C@@H](O)[C@@H]1O | 2.5 µM | 4 µM |  | > 10000 µg/mL |  |  | > 100 µM | 
Nc1ncnc2c1ncn2[C@@H]1O[C@H](COC(=O)C[C@@H](N)C(=O)O)[C@@H](O)[C@@H]1O | 3.5 µM | 25 µM |  | > 10000 µg/mL |  |  | > 100 µM | 
COC(=O)[C@H](NP(=O)(OC[C@H]1O[C@@H](n2cnc3c(N)ncnc32)[C@@H](O)[C@@H]1O)Oc1ccccc1)C(C)C (some centres not stated) |  |  | 355 min | > 10000 µg/mL | 1099 min | 21 min |  | 
CC(C)[C@H](N)C(=O)OC[C@H]1O[C@@H](n2cnc3c(N)ncnc32)[C@@H](O)[C@@H]1O | 4.8 µM | 4 µM | 1.8 min | > 10000 µg/mL | 18 min | 7.8 min |  | Drug uptake (HeLa [6]): 3.9 nmol/mg; Drug uptake (HeLa [7]): 80.3 nmol/mg
CC[C@H](C)[C@H](N)C(=O)OC[C@H]1O[C@@H](n2cnc3c(N)ncnc32)[C@@H](O)[C@@H]1O | 4.5 µM | 2.5 µM | 3.6 min | > 10000 µg/mL | 34.8 min | 215 min | > 100 µM | Drug uptake (HeLa [6]): 7.5 nmol/mg; Drug uptake (HeLa [7]): 202 nmol/mg; fold change (FC) (Caco-2): 12.4; Papp A→B [5]: 1.03 ×10⁻⁶ cm/s
COC(=O)[C@@H](NP(=O)(OC[C@H]1O[C@@H](n2cnc3c(N)ncnc32)[C@@H](O)[C@@H]1O)Oc1ccccc1)C(C)C (some centres not stated) |  |  | Stable | > 10000 µg/mL | Stable | 18 min |  | 
Nc1ccn(C[C@@H](CO)OCP(=O)(O)O)c(=O)n1.O.O [CIDOFOVIR] |  |  |  |  |  |  |  | bioavailability [8]: 2%
CC(C)[C@H](N)C(=O)OCCOCn1cnc2c(=O)[nH]c(N)nc21 [VALACYCLOVIR] |  |  |  |  |  |  |  | Drug uptake (HeLa [6]): 11.6 nmol/mg; Drug uptake (HeLa [7]): 221 nmol/mg
Nc1ncnc2c1ncn2[C@@H]1O[C@H](CO)[C@@H](O)[C@@H]1O [VIDARABINE] | 6.2 µM | 12.6 µM |  | 470 µg/mL (≈ 1.76 mM) |  |  |  | CC50 [9]: 90 µM; EC50 (Vaccinia virus [10]): 1 µM; half-life [4]: 15 min; Papp A→B [5]: 0.083 ×10⁻⁶ cm/s; half-life [11]: 3 min; CC50 [12]: > 100 µM; EC50 (Cowpox virus [13]): 1.4 µM
